Source: ChEMBL document CHEMBL1152298 (J Med Chem, 2008)
Calls of active or inactive are those of the source. No cut-off for these calls is given here.

Legend:
[1] = Displacement of [3H]Ro-151788 from benzodiazepine binding site of GABAA alpha-1-beta-2-gamma-2 T81C receptor mutant expressed in HEK293T cells; type: cell-based; settings: hek-293t
[2] = Displacement of [3H]Ro-151788 from benzodiazepine binding site of GABAA alpha-1-beta-2-gamma-2 R185C receptor mutant expressed in HEK293T cells; type: cell-based; settings: hek-293t
[3] = Displacement of [3H]Ro-151788 from benzodiazepine binding site of GABAA alpha-1-beta-2-gamma-2 L140C receptor mutant expressed in HEK293T cells; type: cell-based; settings: hek-293t
[4] = Displacement of [3H]Ro-151788 from benzodiazepine binding site of GABAA alpha1 S204C beta2gamma2 receptor mutant expressed in HEK293T cells; type: cell-based; settings: hek-293t
[5] = Displacement of [3H]Ro-151788 from benzodiazepine binding site of GABAA alpha1 A160C beta2gamma2 receptor mutant expressed in HEK293T cells; type: cell-based; settings: hek-293t
[6] = Displacement of [3H]Ro-151788 from benzodiazepine binding site of GABAA alpha-1-beta-2-gamma-2 […] receptor mutant expressed in HEK293T cells; type: cell-based; settings: hek-293t
[7] = Displacement of [3H]Ro15-1788 from benzodiazepine binding site of GABAA alpha-1 G157C beta2gamma2 receptor mutant expressed in HEK293T cells; type: cell-based; settings: hek-293t
[8] = Displacement of [3H]Ro15-1788 from benzodiazepine binding site of GABAA alpha1 T162C beta-2-gamma-2 receptor mutant expressed in HEK293T cells; type: cell-based; settings: hek-293t
In short: (§1)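 Cysteine mutant α1 subunit made by recombinant PCR, co-transfected with WT β2 and γ2L (equal DNA ratios, 4 μg/subunit, CaHPO4 method) into HEK293T cells; membranes harvested 48 h post-transfection. One-site competition fit; Ki by Cheng-Prusoff; three experiments in triplicate, mean ± SD.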

[9] = Displacement of [3H]Ro-151788 from benzodiazepine binding site of GABAA alpha-1-beta-2-gamma-2 R194C receptor mutant expressed in HEK293T cells; type: cell-based; settings: hek-293t
In short: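 Transiently expressed in HEK293T (CaHPO4 transfection, equal α/β/γ DNA, 4 μg/subunit; cysteine-mutant γ2L with WT α1, β2). […] One-site competition fit for IC50; Ki by Cheng-Prusoff; mean ± SD, three experiments in triplicate; mutant/WT Ki ratio.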

[10] = Displacement of [3H]Ro15-1788 from benzodiazepine binding site of GABAA alpha-1 F99C beta2gamma2 receptor mutant expressed in HEK293T cells; type: cell-based; settings: hek-293t
[11] = Displacement of [3H]Ro-151788 from benzodiazepine binding site of GABAA alpha-1-beta-2-gamma-2 M130C receptor mutant expressed in HEK293T cells; type: cell-based; settings: hek-293t
[12] = Displacement of [3H]Ro15-1788 from benzodiazepine binding site of GABAA alpha-1 T206C beta2gamma2 receptor mutant expressed in HEK293T cells; type: cell-based; settings: hek-293t
[13] = target: GABA A receptor alpha-3/beta-2/gamma-2 (Rattus norvegicus, UniProt P18508+P20236+P63138); assay: Displacement of [3H]Ro-151788 from benzodiazepine binding site of GABAA alpha-3-beta-2-gamma-2 receptor expressed in HEK293T cells; type: cell-based, HEK-293T
Sequence of GABA A receptor alpha-3/beta-2/gamma-2 (P18508 whole entry): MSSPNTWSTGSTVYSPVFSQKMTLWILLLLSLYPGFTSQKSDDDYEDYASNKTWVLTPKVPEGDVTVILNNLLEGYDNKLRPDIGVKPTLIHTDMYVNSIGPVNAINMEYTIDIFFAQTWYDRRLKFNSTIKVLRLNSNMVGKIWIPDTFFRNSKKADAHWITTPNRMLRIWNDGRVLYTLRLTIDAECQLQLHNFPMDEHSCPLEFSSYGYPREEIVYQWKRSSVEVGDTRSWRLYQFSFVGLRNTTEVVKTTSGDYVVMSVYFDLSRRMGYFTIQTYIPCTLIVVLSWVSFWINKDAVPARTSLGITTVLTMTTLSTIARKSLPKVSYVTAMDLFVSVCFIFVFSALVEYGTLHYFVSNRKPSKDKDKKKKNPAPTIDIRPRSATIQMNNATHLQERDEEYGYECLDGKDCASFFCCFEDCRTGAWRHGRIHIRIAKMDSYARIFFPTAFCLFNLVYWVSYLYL
Sequence of GABA A receptor alpha-3/beta-2/gamma-2 (P20236 whole entry): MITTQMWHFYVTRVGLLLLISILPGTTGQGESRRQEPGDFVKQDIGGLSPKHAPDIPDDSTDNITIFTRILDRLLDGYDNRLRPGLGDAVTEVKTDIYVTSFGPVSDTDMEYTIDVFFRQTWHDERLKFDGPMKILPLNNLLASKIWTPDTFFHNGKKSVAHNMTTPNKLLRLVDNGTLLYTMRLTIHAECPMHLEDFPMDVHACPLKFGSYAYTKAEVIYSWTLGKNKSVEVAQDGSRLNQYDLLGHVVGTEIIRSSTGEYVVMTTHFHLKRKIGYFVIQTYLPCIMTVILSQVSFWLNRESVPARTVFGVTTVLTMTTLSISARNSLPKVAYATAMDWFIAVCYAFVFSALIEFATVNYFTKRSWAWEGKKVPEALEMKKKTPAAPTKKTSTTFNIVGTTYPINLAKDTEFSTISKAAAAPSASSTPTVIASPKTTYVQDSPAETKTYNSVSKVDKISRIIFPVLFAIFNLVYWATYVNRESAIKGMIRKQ
Sequence of GABA A receptor alpha-3/beta-2/gamma-2 (P63138 whole entry): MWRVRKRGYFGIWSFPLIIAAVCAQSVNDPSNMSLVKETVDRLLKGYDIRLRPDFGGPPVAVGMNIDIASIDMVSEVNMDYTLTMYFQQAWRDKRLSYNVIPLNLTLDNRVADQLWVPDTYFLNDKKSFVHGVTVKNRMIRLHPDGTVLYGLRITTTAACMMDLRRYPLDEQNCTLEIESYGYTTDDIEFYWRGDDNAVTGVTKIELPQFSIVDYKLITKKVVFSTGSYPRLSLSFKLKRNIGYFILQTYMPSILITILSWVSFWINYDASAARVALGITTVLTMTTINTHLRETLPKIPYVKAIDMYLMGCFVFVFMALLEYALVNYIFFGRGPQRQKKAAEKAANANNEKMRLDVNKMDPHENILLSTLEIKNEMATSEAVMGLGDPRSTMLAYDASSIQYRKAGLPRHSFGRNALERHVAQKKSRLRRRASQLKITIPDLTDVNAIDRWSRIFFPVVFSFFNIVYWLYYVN
In short: (§2)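 α2 or α3 subunits were co-transfected with β2 and γ2, all in pRK5, into HEK293T cells by CaHPO4 precipitation at 4 μg per subunit. Membranes were prepared at 48 h. IC50 came from a one-site competition fit and was converted to Ki by Cheng-Prusoff. Mean ± SD of ≥3 experiments.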

[14] = Displacement of [3H]Ro-151788 from benzodiazepine binding site of GABAA alpha-1-beta-2-gamma-2 T126C receptor mutant expressed in HEK293T cells; type: cell-based; settings: hek-293t
[15] = Displacement of [3H]Ro-151788 from benzodiazepine binding site of GABAA alpha-1-beta-2-gamma-2 T142C receptor mutant expressed in HEK293T cells; type: cell-based; settings: hek-293t
[16] = Displacement of [3H]Ro-151788 from benzodiazepine binding site of GABAA alpha1 S205C beta2gamma2 receptor mutant expressed in HEK293T cells; type: cell-based; settings: hek-293t
[17] = Displacement of [3H]Ro15-1788 from benzodiazepine binding site of GABAA alpha-1 V211C beta2gamma2 receptor mutant expressed in HEK293T cells; type: cell-based; settings: hek-293t; in short: as §1
[18] = target: GABA A receptor alpha-2/beta-2/gamma-2 (Rattus norvegicus, UniProt P18508+P23576+P63138); assay: Displacement of [3H]Ro-151788 from benzodiazepine binding site of GABAA alpha-2-beta-2-gamma-2 receptor expressed in HEK293T cells; type: cell-based, HEK-293T; in short: as §2
Sequence of GABA A receptor alpha-2/beta-2/gamma-2 (P18508 whole entry): as the sequence (P18508 whole entry) above
Sequence of GABA A receptor alpha-2/beta-2/gamma-2 (P23576 whole entry): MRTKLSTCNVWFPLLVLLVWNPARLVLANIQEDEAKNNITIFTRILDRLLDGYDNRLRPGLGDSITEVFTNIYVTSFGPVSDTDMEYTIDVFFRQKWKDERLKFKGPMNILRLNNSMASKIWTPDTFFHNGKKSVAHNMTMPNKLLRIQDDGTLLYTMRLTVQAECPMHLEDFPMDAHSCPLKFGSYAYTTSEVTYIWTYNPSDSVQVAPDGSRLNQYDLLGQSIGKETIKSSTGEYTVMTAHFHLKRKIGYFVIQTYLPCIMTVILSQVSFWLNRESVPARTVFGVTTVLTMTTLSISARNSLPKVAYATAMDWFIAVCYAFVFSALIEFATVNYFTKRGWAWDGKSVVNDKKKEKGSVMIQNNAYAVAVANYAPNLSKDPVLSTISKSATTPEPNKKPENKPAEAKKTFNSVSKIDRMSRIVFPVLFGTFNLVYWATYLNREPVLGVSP
Sequence of GABA A receptor alpha-2/beta-2/gamma-2 (P63138 whole entry): as the sequence (P63138 whole entry) above

[19] = Displacement of [3H]Ro-151788 from benzodiazepine binding site of GABAA alpha1 V202C beta2gamma2 receptor mutant expressed in HEK293T cells; type: cell-based; settings: hek-293t
[20] = Displacement of [3H]Ro-151788 from benzodiazepine binding site of GABAA alpha-1-beta-2-gamma-2 D56C receptor mutant expressed in HEK293T cells; type: cell-based; settings: hek-293t
[21] = Displacement of [3H]Ro15-1788 from benzodiazepine binding site of GABAA alpha-1 G200C beta2gamma2 receptor mutant expressed in HEK293T cells; type: cell-based; settings: hek-293t
[22] = Displacement of [3H]Ro-151788 from benzodiazepine binding site of GABAA alpha-1-beta-2-gamma-2 R132C receptor mutant expressed in HEK293T cells; type: cell-based; settings: hek-293t
[23] = Displacement of [3H]Ro-151788 from benzodiazepine binding site of GABAA alpha-1-beta-2-gamma-2 A79C receptor mutant expressed in HEK293T cells; type: cell-based; settings: hek-293t
HEK-293T [24] = assay: Displacement of [3H]Ro-151788 from benzodiazepine binding site of GABAA alpha-1-beta-2-gamma-2 F77C receptor mutant expressed in HEK293T cells; type: cell-based
In short: (§3)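 HEK293T cells in MEM with 10% FBS were transiently transfected by CaHPO4 precipitation with α1, β2 and γ2L subunits (WT or PCR-made, sequence-verified cysteine mutant) in pUNIV, using equal ratios at 4 μg per subunit. Membranes were harvested at 48 h. […] Ki was derived from a one-site fit using Cheng-Prusoff. Mean ± SD, three experiments in triplicate.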

HEK-293T [25] = assay: Displacement of [3H]Ro-151788 from benzodiazepine binding site of GABAA alpha1 D97C beta2gamma2 receptor mutant expressed in HEK293T cells; type: cell-based; in short: as §3
HEK-293T [26] = assay: Displacement of [3H]Ro15-1788 from benzodiazepine binding site of GABAA alpha1 Y209C beta2gamma2 receptor mutant expressed in HEK293T cells; type: cell-based; in short: as §3

SMILES: CN1CCN(C(=O)O[C@H]2c3nccnc3C(=O)N2c2ccc(Cl)cn2)CC1 [ESZOPICLONE]
- Ki [1]: 0.0752 µM
- Ki [2]: 0.0709 µM
- Ki [3]: 0.0463 µM
- Ki [4]: 0.0579 µM
- Ki [5]: 0.0604 µM
- Ki [6]: 0.0224 µM
- Ki [7]: 2.1 µM
- Ki [8]: 0.0338 µM
- Ki [9]: 0.067 µM
- Ki [10]: 0.407 µM
- Ki [11]: 0.102 µM
- Ki [12]: 0.00083 µM
- Ki [13]: 0.162 µM
- Ki [14]: 0.0719 µM
- Ki [15]: 0.503 µM
- Ki [16]: 0.0349 µM
- Ki [17]: 0.0624 µM
- Ki [18]: 0.114 µM
- Ki [19]: 0.249 µM
- Ki [20]: 0.0824 µM
- Ki [21]: 0.119 µM
- Ki [22]: 0.11 µM
- Ki [23]: 0.393 µM

SMILES: CCOC(=O)c1ncn2c1CN(C)C(=O)c1cc(F)ccc1-2 [FLUMAZENIL]
- Activity (HEK-293T [24]): inactive
- Activity (HEK-293T [25]): inactive
- Activity (HEK-293T [26]): inactive
